The source of these data is ChEMBL document CHEMBL1123247, “Nucleoside conjugates. 7. Synthesis and antitumor activity of 1-beta-D-arabinofuranosylcytosine conjugates of ether lipids” (J Med Chem, 1986).

Test [1] has as its system P388. The test can be described thus: Antitumor activity was determined against the ip implanted P388 leukemia in mice by percent median survival rate (treated/control) at 67 mg/kg (treatment of 1,5,9qd schedule) dosage; 25.5/11.0. It is filed as functional, Mus musculus. Conditions: route intraperitoneal.
Test [2] relates to P388. The test can be described thus: Antitumor activity was determined against the ip implanted P388 leukemia in mice by range in survival days at 500 mg/kg (treatment of 1qd schedule) dosage; Range is 23->45. Particulars: route intraperitoneal. It is filed as functional, Mus musculus.
For test [3], the system named is L1210. The test can be described thus: Antitumor activity against ic implanted L1210 lymphoid leukemia in mice expressed as active dose range (1 qd treatment schedule) required to produce increase in life span by >25% was determined; Range is 200-400. Format: functional, Mus musculus. In short, it runs like this: (§1)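 DBA/2J mice, groups of 6 (26-32 g), got 1 × 10^5 L1210 cells ic on day 0. Dosing was ip starting 24 h later, as a sonicated solution or suspension in 0.9% NaCl with 0.5% Tween-80, over a wide dose range. Mice were followed daily until death. Median survival T/C was taken from survivors per NCI protocols, and ILS = (T/C − 1) × 100. Active range means doses giving ILS ≥25%; optimal dose means greatest ILS.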

Test [4] has as its system L1210. The test can be described thus: Antitumor activity was determined against the ic implanted L1210 lymphoid leukemia in mice by percent increase in life span at 133 mg/kg (1,5,9qd treatment schedule) dosage. It is filed as functional, Mus musculus. The essentials:
as §1

In test [5] the test system is L1210. The test can be described thus: Antitumor activity was determined against the ic implanted L1210 lymphoid leukemia in mice by percent increase in life span at 80 mg/kg (1-5qd treatment schedule) dosage. It is filed as functional, Mus musculus. In short, it runs like this: as §1
In test [6] the test system is L1210. The test can be described thus: Antitumor activity was determined against the ic implanted L1210 lymphoid leukemia in mice by range in survival days at 80 mg/kg (1-5qd treatment schedule) dosage; Range is 11-24. It is filed as functional, Mus musculus.
The subject of test [7] is L1210. The test can be described thus: Antitumor activity was determined against the ic implanted L1210 lymphoid leukemia in mice by median survival time at 133 mg/kg (1,5,9qd treatment schedule) dosage; 20.0/8.0.
The subject of test [8] is L1210. The test can be described thus: Antitumor activity was determined against the ic implanted L1210 lymphoid leukemia in mice by change in […] at 80 mg/kg (1-5qd treatment schedule) dosage. Format: functional, Mus musculus. In short, it runs like this: (§2)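 DBA/2J mice, 6 per group (wt 26-32 g), inoculated ic with 1×10^5 L1210 cells on day 0. Dosing ip began 24 h after inoculation, with a sonicated solution or suspension in 0.9% NaCl containing 0.5% Tween-80, given over a range of doses. Animals were followed daily until death. Body weight change, median survival T/C, and %ILS = (T/C − 1) × 100 were computed from survivors per NCI protocols.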

In test [9] the test system is L1210. The test can be described thus: Antitumor activity was determined against the ip implanted L1210 leukemia in mice by 45-day survivors in mice at 40 mg/kg (treatment of 1-5qd schedule) dosage. Format: functional, Mus musculus. Particulars: route intraperitoneal. The essentials:
(§3)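 DBA/2J mice in groups of 6 (wt 23-28 g) were inoculated ip with 1×10^6 L1210 cells on day 0. Dosing was ip from 24 h, in 0.9% NaCl with 0.5% Tween-80 (conjugates sonicated), across a range of doses. Mice were observed daily until death or 45 days. Median T/C was computed from survivors per NCI protocols, and ILS = (T/C − 1)×100.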

In test [10] the test system is L1210. The test can be described thus: Antitumor activity against the ic implanted L1210 lymphoid leukemia in mice expressed as optimal dose (1 qd treatment schedule) required to produce greatest increase in life span was determined. It is filed as functional, Mus musculus. In short, it runs like this: as §1
Test [11] relates to P388. The test can be described thus: Antitumor activity against ip implanted P388 leukemia in mice expressed as active dose range (1,5,9qd treatment schedule) required to produce increase in life span by >25% was determined; Range is 100-167. Format: functional, Mus musculus. In short, it runs like this: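 P388 leukemia: 1 × 10^6 cells were given ip on day 0 to DBA/2J mice, groups of 6 (23-33 g). Treatment was ip from 24 h after inoculation, vehicle 0.9% NaCl with 0.5% Tween-80. Mice were observed daily until death or 45 days. Median survival T/C was calculated from survivors per NCI protocols, and ILS = (T/C − 1) × 100. Active range means doses giving ILS ≥25%; optimal dose means greatest ILS.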

In test [12] the test system is L1210. The test can be described thus: Antitumor activity was determined against the ip implanted L1210 leukemia in mice by percent increase in life span at 300 mg/kg (treatment of 1qd schedule) dosage. Format: functional, Mus musculus. Conditions: route intraperitoneal. In short, it runs like this: as §3
Test [13] relates to L1210. The test can be described thus: Antitumor activity against the ic implanted L1210 lymphoid leukemia in mice expressed as optimal dose (1 qd treatment schedule) required to produce greatest increase in life span was determined.
Test [14] deals with L1210. The test can be described thus: Antitumor activity was determined against the ic implanted L1210 lymphoid leukemia in mice by change in […] at 167 mg/kg (treatment of 1, 5, 9qd schedule) dosage. It is filed as functional, Mus musculus. In short, it runs like this: as §2
Test [15] concerns L1210. The test can be described thus: Antitumor activity was determined against the ip implanted L1210 leukemia in mice by range in survival days at 400 mg/kg (treatment of 1qd schedule) dosage; Range is 20-33. Particulars: route intraperitoneal. Format: functional, Mus musculus. The essentials: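 DBA/2J mice, 23-28 g, in groups of 6, were inoculated ip with 1×10^6 L1210 cells on day 0. Dosing was ip starting 24 h later on the stated daily schedules. Conjugates were given as sonicated solutions and reference prodrugs as suspensions in 0.9% NaCl with 0.5% Tween-80. Mice were observed daily until death or 45 days. Median survival T/C was calculated from survivors per NCI protocols.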

For test [16], the system named is P388. The test can be described thus: Antitumor activity was determined against the ip implanted P388 leukemia in mice by change in […] at 200 mg/kg (treatment of 1-5qd schedule) dosage. It is filed as functional, Mus musculus. Particulars: route intraperitoneal. In short, it runs like this:
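P388 leukemia, 1×10^6 cells implanted ip on day 0 into DBA/2J mice, groups of 6 (wt 23-33 g). Dosing ip started 24 h post-inoculation, vehicle 0.9% NaCl containing 0.5% Tween-80. Animals were observed daily until death or 45 days. Outputs were weight change, median survival T/C from survivors per NCI protocols, and %ILS = (T/C − 1) × 100.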

Test [17] has as its system L1210. The test can be described thus: Antitumor activity was determined against the ic implanted L1210 lymphoid leukemia in mice by range in survival days at 300 mg/kg (treatment of 1-5qd schedule) dosage; Range is 15-18. It is filed as functional, Mus musculus.
The subject of test [18] is L1210. The test can be described thus: Antitumor activity was determined against the ip implanted L1210 leukemia in mice by change in […] at 400 mg/kg (treatment of 1-5qd schedule) dosage. It is filed as functional, Mus musculus. Particulars: dose 200 mg/kg; route intraperitoneal; in the assay text read “200 mg/kg” for “400 mg/kg”. In short, it runs like this: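 DBA/2J mice, 6 per group (wt 23-28 g), inoculated ip with 1×10^6 L1210 cells on day 0. Treatment was given ip in 0.9% NaCl with 0.5% Tween-80, starting 24 h later. Weight change was taken on day 8. Mice were observed daily until death or 45 days. Median survival T/C and %ILS = (T/C − 1) × 100 came from survivors per NCI protocols, and 45-day survivors were counted.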

Test [19] relates to P388. The test can be described thus: Antitumor activity was determined against the ip implanted P388 leukemia in mice by range in survival days at 200 mg/kg (treatment of 1-5qd schedule) dosage; Range is 22-24. It is filed as functional, Mus musculus. Conditions: route intraperitoneal.
For test [20], the system named is L1210. The test can be described thus: Antitumor activity was determined against the ic implanted L1210 lymphoid leukemia in mice by range in survival days at 100 mg/kg (treatment of 1-9qd schedule) dosage; Range is 11-18. Format: functional, Mus musculus.

Regarding `CCCCCCCCCCCCCCCCCCOCC(COP(=O)(O)OP(=O)(O)OC[C@H]1O[C@@H](n2ccc(N)nc2=O)[C@@H](O)[C@@H]1O)OC(=O)CCCCCCCCCCCCCCC` (mixture of isomers), the T/C in the test on P388 [1] is on record as 25.5%. This compound also had a Range with P388 [2] of 23.

In the case of `CCCCCCCCCCCCCCCC(=O)OC[C@H](COP(=O)(O)OP(=O)(O)OC[C@H]1O[C@@H](n2ccc(N)nc2=O)[C@@H](O)[C@@H]1O)OC(=O)CCCCCCCCCCCCCCC`, the Active dose range in the test on L1210 [3] was 200 mg/kg/day; with P388 [11], 100 mg/kg/day. For the same compound, the ILS was determined as 150 in the test with L1210 [4], 175 with L1210 [5] and 215 in the test with L1210 [12]. The Range in the test on L1210 [6] came out at 11. The median survival time in the test with L1210 [7] was 20 days. Also, in the test with L1210 [8], the Weight change is recorded as -5.24 g mouse-1. The Survivors in the test with L1210 [9] was 1. The compound also returned an Optimal dose in the test on L1210 [10] of 300 mg.

Compound `CCCCCCCCCCCCCCCCOCC(COP(=O)(O)OP(=O)(O)OC[C@H]1O[C@@H](n2ccc(N)nc2=O)[C@@H](O)[C@@H]1O)OC(=O)CCCCCCCCCCCCCCC` (mixture of isomers) gave an Optimal dose in the test on L1210 [13] of 500 mg. In the test on L1210 [14], this compound came in with a Weight change of -1.15 g mouse-1. The compound further displayed a Range with L1210 [15] of 20.

With `Nc1ccn([C@@H]2O[C@H](CO)[C@@H](O)[C@@H]2O)c(=O)n1` [CYTARABINE], the Weight change in the test on P388 [16] is reported as -3.62 g mouse-1; in the test with L1210 [18] it was -2.9 g mouse-1. The Range with L1210 [17] is recorded as 15; in the test on P388 [19] it was 22; in the test with L1210 [20], 11.
